Measurements gathered from unrelated publications.
Protocols differ between the studies behind these lines.
Cell line: HeLa
Read-out: cell growth or viability

| Compound | technique | time | quantity | result |
| --- | --- | --- | --- | --- |
| Cc1ccn2c(C(=O)N3CCN(Cc4cn(-c5ccc(F)c(Cl)c5)nn4)CC3)c(C)nc2c1 | resazurin | – | CC50 | > 100 µM |
| CCOP(=O)(OCC)[C@@H]1C[C@H](n2cc(C(=O)OC)nn2)ON1C (relative stereo) | – | 72 h | CC50 | > 250 µM |
| Cc1ccc(-n2cc(CN3CCN(C(=O)c4c(C)nc5ccc(Cl)cn45)CC3)nn2)cc1C | resazurin | – | CC50 | > 100 µM |
| CCOP(=O)(OCC)[C@@H]1C[C@@H](n2cc(Cn3ccc(NC(C)=O)nc3=O)nn2)ON1C (racemic) | – | 72 h | CC50 | > 250 µM |
| CNc1ccc(S(=O)(=O)Nc2ccc(OC)nc2)cc1 | XTT | 72 h | IC50 | > 100 µM |
| CCCCCCCCCc1cn(CCN2CCN(C(=O)c3c(C)nc4ccc(Cl)cn34)CC2)nn1 | resazurin | – | CC50 | > 100 µM |
| COc1cc2nnn(S(=O)(=O)c3ccc(N(C)C)cc3)c2cc1OC | XTT | 72 h | IC50 | 55 µM |
| Cc1ccn2c(C(=O)N3CCN(Cc4cn(-c5ccccc5)nn4)CC3)c(C)nc2c1 | resazurin | – | CC50 | > 100 µM |
| CC(=O)O[C@H]1C(=O)[C@@]2(C)[C@H]([C@H](OC(=O)c3ccccc3)[C@]3(O)C[C@H](OC(=O)[C@H](O)[C@@H](NC(=O)c4ccccc4)c4ccccc4)C(C)=C1C3(C)C)[C@]1(OC(C)=O)CO[C@@H]1C[C@@H]2O | MTT | 48 h | IC50 | 4.8 µM |
| COc1ccc(NS(=O)(=O)c2ccc(N)cc2)cc1OC | XTT | 72 h | IC50 | > 100 µM |
| Cc1nc2ccc(Cl)cn2c1C(=O)N1CCN(Cc2cn(-c3cccc([N+](=O)[O-])c3)nn2)CC1 | resazurin | – | CC50 | > 100 µM |
| COC(=O)CNC(=O)C(=O)OC | – | – | CC50 | > 1000 µM |
| CCOP(=O)(OCC)[C@@H]1C[C@H](n2cc(-c3ccccn3)nn2)ON1C | – | 72 h | CC50 | > 250 µM |
| COc1ccc(S(=O)(=O)Nc2cc(C#N)ccc2OS(=O)(=O)c2ccc(OC)cc2)cc1 | XTT | 72 h | IC50 | 77 µM |
| CCOP(=O)(OCC)[C@@H]1C[C@H](n2cc(-c3nccn3C)nn2)ON1C | – | 72 h | CC50 | > 250 µM |
| COc1ccc(OC)c(NS(=O)(=O)c2ccc(OC)c([N+](=O)[O-])c2)c1 | XTT | 72 h | IC50 | > 100 µM |
| CCOP(=O)(OCC)[C@@H]1C[C@H](n2cc(Cn3cnc4c(N)ncnc43)nn2)ON1C (relative stereo) | – | 72 h | CC50 | ≥ 250 µM |
| CCCCCCCCCc1cn(CCN2CCN(C(=O)c3c(C)nc4cc(C)ccn34)CC2)nn1 | resazurin | – | CC50 | 62.7 µM |
| COc1cc(NS(=O)(=O)c2ccc([N+](=O)[O-])cc2)cc(OC)c1 | XTT | 72 h | IC50 | > 100 µM |
